Measurements as given in ChEMBL document CHEMBL4028856, “Discovery of Small Molecules Targeting the Synergy of Cardiac Transcription Factors GATA4 and NKX2-5” (J Med Chem, 2017).
Each block holds one compound with its values, some of them ahead of it. Activity calls are given as the source filed them. The calls are words filed in the database; no cut-off is given here.

Legend:
[1] = target: T1, GATA4/NKX2-5 (Rattus norvegicus) (UniProt P46152+O35767); test: Activation of GATA4/NKX2-5 interaction in neonatal rat ventricular cardiomyocytes assessed as increase in basal mRNA level of ANP at 100 uM after 24 hrs by real-time PCR analysis relative to control
In short: (§1)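 Neonatal rat ventricular myocytes (2–4-day-old Sprague-Dawley or Wistar), preplated, seeded on 6-well plates, moved to complete serum-free medium next day and cultured 24 h. Compounds (10–100 μM) added 1 h before 100 nM endothelin-1 or none; ANP and BNP mRNA quantified by RT-PCR at 24 h, normalized to 18S RNA, relative to vehicle; mean ± SD, n = 3–6.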

[2] = target: Fibroblast growth factor receptor 3 (Homo sapiens) (UniProt P22607); test: Inhibiton of human FGFR3 at 30 uM
In short: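 48-kinase profiling panel; compounds tested at 30 μM in duplicate.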

[3] = Induction of apoptosis in endothelin-1 induced neonatal rat ventricular cardiomyocytes at 50 uM measured after 24 hrs by TUNEL assay; assay type: cell-based; conditions: cardiac muscle cell
In short: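 Neonatal rat cardiomyocytes on 8-well chamber slides treated 24 h at 50 μM; apoptotic cells detected by TUNEL with peroxidase in situ kit.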

[4] = Induction of necrosis in endothelin-1 induced neonatal rat ventricular cardiomyocytes assessed as release of adenylate kinase at 50 uM measured after 24 hrs by bioluminescence assay; assay type: cell-based; conditions: cardiac muscle cell
In short: (§2)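 Neonatal rat cardiomyocytes treated 24 h at 50 μM; adenylate kinase released into medium measured by ToxiLight bioluminescence on a luminometer; relative to vehicle, mean ± SD, n = 3.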

[5] = target: Transcription factor GATA-4 (Mus musculus) (UniProt Q08369); test: Inhibition of mouse GATA4-driven transactivation of luciferase reporter construct containing BNP minimal promoter with tandem GATA-site on -90 bp expressed in African green monkey COS-1 cells after 30 hrs by luminometer; assay type: cell-based
In short: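 COS-1 cells co-transfected with firefly luciferase driven by BNP minimal or −90 bp BNP promoter, Renilla pRL-TKd238, and pMT2-GATA4 or empty pMT2. Compounds added 6 h post-transfection in 0.1% DMSO, refreshed with medium at 24 h; lysis at 30 h; dual-luciferase, firefly/Renilla normalized to vehicle; triplicate wells.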

[6] = target: T2, GATA4/NKX2-5 (Mus musculus) (UniProt Q08369+P42582); test: Inhibition of mouse GATA4/NKX2-5 transcriptional synergy expressed in African green monkey COS-1 cells at 50 uM measured after 30 hrs by dual luciferase reporter gene assay; assay type: cell-based
In short: (§3)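 COS-1 cells co-transfected (Fugene 6, DNA:reagent 1:3) with p3xNKE-luc, Renilla pRL-TKd238 control, and pMT2-GATA4, pMT2-NKX2-5, both, or empty pMT2; DNA balanced with pMT2. Compounds added 6 h post-transfection in 0.1% DMSO, medium renewed at 24 h, lysis at 30 h. Dual-luciferase read-out, firefly/Renilla normalized to vehicle; duplicate wells.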

GATA4/NKX2-5 = GATA4/NKX2-5 (Mus musculus, UniProt P42582+Q08369); test: Inhibition of mouse GATA4/NKX2-5 transcriptional synergy expressed in African green monkey COS-1 cells measured after 30 hrs by dual luciferase reporter gene assay; assay type: cell-based; in short: as §3
[7] = Induction of aggregation of compound at 3 to 30 uM by nephalometric method
[8] = target: Transcription factor GATA-4 (Rattus norvegicus) (UniProt P46152); test: Inhibition of binding of GATA4 to [32P]-double stranded oligonucleotide in neonatal rat ventricular cardiomyocytes at 50 uM measured after 24 hrs by EMSA method
In short: (§4)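 Neonatal rat cardiomyocytes treated 24 h with 50 μM; nuclear extracts incubated 20 min with [α-32P]dCTP Klenow-labeled GATA4- or NKX2-5-site oligonucleotide in HEPES/NaCl/KCl/MgCl2 buffer with poly(dI-dC); 5% native PAGE, phosphorimager; supershift with anti-GATA4/NKX2-5; relative to vehicle, mean ± SD, n = 3–5.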

[9] = target: Homeobox protein Nkx-2.5 (Rattus norvegicus) (UniProt O35767); test: Inhibition of binding of NKX2-5 to [32P]-double stranded oligonucleotide in neonatal rat ventricular cardiomyocytes at 50 uM measured after 24 hrs by EMSA method; in short: as §4
[10] = Induction of aggregation of compounds at 100 uM by nephalometric method
[11] = target: Transcription factor GATA-4 (Mus musculus) (UniProt Q08369); test: Inhibition of binding of mouse GATA4 to [32P]-double stranded oligonucleotide expressed in African green monkey COS-1 cells at 50 uM preincubated for 10 mins followed by [32P]-double stranded oligonucleotide addition measured after 20 mins by EMSA method; assay type: cell-based
In short: (§5)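 Nuclear extracts from COS-1 cells transfected with pMT2-GATA4 or pMT2-NKX2-5 (harvested 48 h) preincubated 10 min with 50 μM compound, then 20 min with 32P-labeled GATA4- or NKX2-5-site probe; native 5% PAGE, phosphorimager quantitation; antibody supershift controls; mean ± SD, n = 3–5.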

[12] = Induction of necrosis in neonatal rat ventricular cardiomyocytes assessed as release of adenylate kinase at 50 uM measured after 24 hrs by bioluminescence assay; assay type: cell-based; conditions: cardiac muscle cell; in short: as §2
[13] = target: T1, GATA4/NKX2-5 (Rattus norvegicus); test: Activation of GATA4/NKX2-5 interaction in neonatal rat ventricular cardiomyocytes assessed as increase in basal mRNA level of BNP at 100 uM after 24 hrs by real-time PCR analysis relative to control; in short: as §1
[14] = target: Homeobox protein Nkx-2.5 (Mus musculus) (UniProt P42582); test: Inhibition of binding of mouse NKX2-5 to [32P]-double stranded oligonucleotide expressed in African green monkey COS-1 cells at 50 uM preincubated for 10 mins followed by [32P]-double stranded oligonucleotide addition measured after 20 mins by EMSA method; assay type: cell-based; in short: as §5
[15] = target: T1, GATA4/NKX2-5 (Rattus norvegicus); test: Activation of GATA4/NKX2-5 interaction in neonatal rat ventricular cardiomyocytes assessed as increase in endothelin-1 induced mRNA level of BNP at 20 uM preincubated for 1 hr followed by endothelin-1 addition measured after 23 hrs by real-time PCR analysis relative to control; in short: as §1
[16] = target: T2, GATA4/NKX2-5 (Mus musculus); test: Activation of mouse GATA4/NKX2-5 transcriptional synergy expressed in African green monkey COS-1 cells at 10 uM measured after 30 hrs by dual luciferase reporter gene assay; assay type: cell-based; in short: as §3
[17] = Induction of aggregation of compound at 30 uM by nephalometric method
[18] = target: T1, GATA4/NKX2-5 (Rattus norvegicus); test: Activation of GATA4/NKX2-5 interaction in neonatal rat ventricular cardiomyocytes assessed as increase in basal mRNA level of BNP at 20 uM after 24 hrs by real-time PCR analysis relative to control; in short: as §1
[19] = target: T1, GATA4/NKX2-5 (Rattus norvegicus); test: Activation of GATA4/NKX2-5 interaction in neonatal rat ventricular cardiomyocytes assessed as increase in basal mRNA level of ANP at 20 uM after 24 hrs by real-time PCR analysis relative to control; in short: as §1
[20] = target: T2, GATA4/NKX2-5 (Mus musculus); test: Activation of mouse GATA4/NKX2-5 transcriptional synergy expressed in African green monkey COS-1 cells measured after 30 hrs by dual luciferase reporter gene assay; assay type: cell-based; in short: as §3
[21] = Drug level in mouse embryonic stem cells treated with N-[4-(Diethylamino)phenyl]-5-methyl-3-phenylisoxazole-4-carboxamide at 3 to 5 uM measured after 10 days by HPLC/MS method; assay type: ADME, cell-based; conditions: embryonic stem cell, 240 h
In short: (§6)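 Mouse embryonic stem cells exposed 5 and 10 days to 3 or 5 μM, with DMSO and EB differentiation medium blanks. Medium extracted with chloroform; cells pelleted, saline-washed twice, sonicated in chloroform. UPLC-ESI(+)-QTOF/MS, BEH C18, 0.1% formic acid water/acetonitrile gradient 7–80% B over 5 min, 0.6 mL/min, 40 °C.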

[22] = Drug level in embryoid body differentiation medium treated with N-[4-(Diethylamino)phenyl]-5-methyl-3-phenylisoxazole-4-carboxamide at 3 to 5 uM measured after 10 days by HPLC/MS method; in short: as §6
[23] = target: T2, GATA4/NKX2-5 (Mus musculus); conditions: 10 uM

Sequence of GATA4/NKX2-5 (Q08369 whole entry): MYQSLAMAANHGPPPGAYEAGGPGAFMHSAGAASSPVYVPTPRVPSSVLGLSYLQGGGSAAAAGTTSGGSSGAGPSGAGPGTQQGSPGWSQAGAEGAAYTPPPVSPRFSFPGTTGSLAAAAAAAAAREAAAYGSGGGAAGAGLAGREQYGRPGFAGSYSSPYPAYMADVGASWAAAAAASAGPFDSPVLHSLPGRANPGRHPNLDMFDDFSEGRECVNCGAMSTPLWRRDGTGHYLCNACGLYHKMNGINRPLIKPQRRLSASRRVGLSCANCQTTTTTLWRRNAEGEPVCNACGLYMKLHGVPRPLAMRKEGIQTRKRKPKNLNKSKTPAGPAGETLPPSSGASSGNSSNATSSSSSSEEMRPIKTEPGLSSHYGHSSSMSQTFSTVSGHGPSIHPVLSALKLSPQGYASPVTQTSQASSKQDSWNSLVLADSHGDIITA
Sequence of GATA4/NKX2-5 (P42582 whole entry): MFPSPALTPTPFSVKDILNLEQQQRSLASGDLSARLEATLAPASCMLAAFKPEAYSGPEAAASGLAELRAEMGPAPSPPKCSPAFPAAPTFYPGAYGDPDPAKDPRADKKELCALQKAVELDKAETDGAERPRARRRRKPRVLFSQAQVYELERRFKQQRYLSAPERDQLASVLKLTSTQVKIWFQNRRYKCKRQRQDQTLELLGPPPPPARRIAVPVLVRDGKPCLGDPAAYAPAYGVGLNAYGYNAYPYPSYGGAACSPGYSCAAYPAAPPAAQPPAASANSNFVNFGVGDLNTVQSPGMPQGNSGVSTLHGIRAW
Sequence of Transcription factor GATA-4 (Mus musculus) (Q08369 whole entry): as the sequence (Q08369 whole entry) above
Sequence of Homeobox protein Nkx-2.5 (Mus musculus) (P42582 whole entry): as the sequence (P42582 whole entry) above
Sequence of Transcription factor GATA-4 (Rattus norvegicus) (P46152 whole entry): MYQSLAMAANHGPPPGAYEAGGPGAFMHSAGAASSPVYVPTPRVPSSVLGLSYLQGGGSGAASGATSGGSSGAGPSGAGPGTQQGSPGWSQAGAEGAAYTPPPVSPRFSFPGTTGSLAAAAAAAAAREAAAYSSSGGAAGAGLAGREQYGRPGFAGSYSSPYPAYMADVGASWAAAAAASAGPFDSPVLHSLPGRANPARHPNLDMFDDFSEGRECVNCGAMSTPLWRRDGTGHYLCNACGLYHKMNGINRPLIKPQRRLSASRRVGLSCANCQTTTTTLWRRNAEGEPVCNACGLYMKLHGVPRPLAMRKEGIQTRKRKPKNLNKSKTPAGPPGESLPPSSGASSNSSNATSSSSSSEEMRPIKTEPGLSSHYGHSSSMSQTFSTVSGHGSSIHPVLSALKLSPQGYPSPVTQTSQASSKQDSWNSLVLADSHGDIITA
Sequence of Homeobox protein Nkx-2.5 (Rattus norvegicus) (O35767 whole entry): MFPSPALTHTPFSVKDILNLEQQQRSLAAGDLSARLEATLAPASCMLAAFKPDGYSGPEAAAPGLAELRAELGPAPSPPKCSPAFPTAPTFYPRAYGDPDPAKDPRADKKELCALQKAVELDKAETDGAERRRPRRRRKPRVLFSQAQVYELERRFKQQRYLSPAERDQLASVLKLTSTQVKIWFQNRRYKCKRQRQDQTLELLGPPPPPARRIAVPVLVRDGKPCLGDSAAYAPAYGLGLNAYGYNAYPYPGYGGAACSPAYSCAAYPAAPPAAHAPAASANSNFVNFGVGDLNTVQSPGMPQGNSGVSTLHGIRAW
Sequence of Fibroblast growth factor receptor 3 (Homo sapiens) (P22607 23-806 limits assumed): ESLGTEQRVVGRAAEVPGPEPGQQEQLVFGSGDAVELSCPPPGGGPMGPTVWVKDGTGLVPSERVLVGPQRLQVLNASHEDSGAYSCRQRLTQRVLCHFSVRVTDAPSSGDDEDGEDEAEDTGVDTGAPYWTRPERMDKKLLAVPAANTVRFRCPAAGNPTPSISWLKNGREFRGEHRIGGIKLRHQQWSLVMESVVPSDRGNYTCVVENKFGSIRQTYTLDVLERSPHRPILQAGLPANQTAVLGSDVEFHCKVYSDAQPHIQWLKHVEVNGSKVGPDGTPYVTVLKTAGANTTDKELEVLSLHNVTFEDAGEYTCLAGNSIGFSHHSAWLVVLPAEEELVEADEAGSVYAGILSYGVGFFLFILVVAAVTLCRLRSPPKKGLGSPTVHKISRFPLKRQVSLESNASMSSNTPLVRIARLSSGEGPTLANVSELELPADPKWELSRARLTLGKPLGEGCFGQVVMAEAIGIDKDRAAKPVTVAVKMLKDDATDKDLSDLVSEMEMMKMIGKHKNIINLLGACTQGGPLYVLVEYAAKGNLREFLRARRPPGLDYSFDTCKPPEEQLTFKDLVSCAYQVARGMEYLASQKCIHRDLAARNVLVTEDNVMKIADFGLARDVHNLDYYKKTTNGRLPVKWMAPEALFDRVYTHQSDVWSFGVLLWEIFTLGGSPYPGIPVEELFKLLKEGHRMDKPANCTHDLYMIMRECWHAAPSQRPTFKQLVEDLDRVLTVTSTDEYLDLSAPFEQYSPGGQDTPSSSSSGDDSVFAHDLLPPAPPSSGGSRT

fold change (FC) [1]: 8.6 | inhibition [2]: 55% | inhibition [5]: Active | inhibition [6]: Active | IC50 (GATA4/NKX2-5): 10 µM | inhibition [8]: 37% | inhibition [9]: 29% | inhibition [11]: inactive | fold change (FC) [13]: 4.9 | inhibition [14]: Active
Compound: CCCOc1ccc(/C=N/n2c(S)nnc2-c2ccncc2)cc1
Activity [3]: Non-Toxic | Activity [4]: Non-Toxic | Activity [7]: inactive | Activity [10]: Active | Activity [12]: Non-Toxic

fold change (FC) [15]: 2.1 | Activity [16]: Active | fold change (FC) [18]: 6.4 | fold change (FC) [19]: 4.6 | Ka [20]: 7 µM
Compound: Cc1onc(-c2ccccc2)c1C(=O)N(C1=NC(C)CS1)c1ccc(Cl)cc1 (configuration not stated)
Activity [17]: Active | Activity [3]: Non-Toxic | Activity [4]: Non-Toxic | Activity [10]: Active | Activity [12]: Non-Toxic

Drug metabolism [21]: Metabolite_Detected | IC50 (GATA4/NKX2-5): > 50 µM
Compound: CCNc1ccc(NC(=O)c2c(-c3ccccc3)noc2C)cc1
Drug metabolism [22]: Metabolite detected

IC50 (GATA4/NKX2-5): 5 µM | inhibition [11]: Active | inhibition [23]: Active | inhibition [14]: inactive
Compound: CC(C)COC(=O)c1ccc(NC(=O)c2ccncc2)cc1
